Results reported in publication PMC5450914 (Bioorganic & medicinal chemistry, 2017).

Legend:
[1] = molecular target: T1, Recombinant GGDPS (Homo sapiens, UniProt O95749); test: GGDPS enzyme assay; format: biochemical
T1 sequence (O95749 1-300): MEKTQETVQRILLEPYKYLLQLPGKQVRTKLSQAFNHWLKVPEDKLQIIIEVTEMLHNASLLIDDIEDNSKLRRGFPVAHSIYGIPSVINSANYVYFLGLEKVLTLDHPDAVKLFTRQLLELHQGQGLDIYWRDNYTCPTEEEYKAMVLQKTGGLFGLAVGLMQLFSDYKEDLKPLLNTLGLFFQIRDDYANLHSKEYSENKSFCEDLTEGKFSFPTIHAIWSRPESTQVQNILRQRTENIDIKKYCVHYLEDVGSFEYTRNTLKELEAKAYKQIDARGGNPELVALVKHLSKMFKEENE

[2] = tested on: RPMI-8226 cells; test: Disruption of protein geranylgeranylation in myeloma cells; format: cell-based; conditions: 48 hours
Outline: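 RPMI-8226 myeloma cells exposed 48 h to varying test compound concentrations, with lovastatin 10 μM as comparator. Rap1a: RIPA whole-cell lysate, antibody recognising only unmodified protein, β-tubulin loading control. Rab6: Triton X-114 detergent (membrane) fraction, calnexin loading control, densitometry normalised to calnexin and to untreated cells. Equal BCA-quantified protein resolved by SDS-PAGE, transferred to PVDF, detected with HRP secondary and ECL.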

Row | potency relative to geranyl 1 (GGDPS inhibitory activity) ([1]; compared with previously reported compound 1) | fold less potent than homogeranyl 4 (GGDPS inhibitory activity) ([1]; compared with previously reported compound 4) | SMILES | lowest concentration at which disruption of protein geranylgeranylation was seen [2]
1 | six-fold more potent | 15 fold | CC(C)=CCC/C(C)=C/CCCn1cc(CC(P(=O)([O-])[O-])P(=O)([O-])[O-])nn1.[Na+].[Na+].[Na+].[Na+] [17b, Sodium (4E)–(2–(1–(5,9–dimethyldeca–4,8–dienyl)–1H–1,2,3–triazol–4–yl)ethane–1,1–diyl)bis(phosphonate)] | –
2 | – | – | CC(C)=CCC/C(C)=C\CCCn1cc(CC(P(=O)([O-])[O-])P(=O)([O-])[O-])nn1.[Na+].[Na+].[Na+].[Na+] [17c, Sodium (4Z)–(2–(1–(5,9–dimethyldeca–4,8–dienyl)–1H–1,2,3–triazol–4–yl)ethane–1,1–diyl)bis(phosphonate)] | 0.5 µM
